Results taken from PubChem BioAssay AID624306 (The Scripps Research Institute Molecular Screening Center, 2012).
Calls of active or inactive are those of the source.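 Rule for the calls: active = inhibition of insulin-degrading enzyme persists after dilution, judged irreversible; inactive = inhibition lost or reduced after dilution, judged reversible.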

Target: Insulin-degrading enzyme (Homo sapiens) (UniProt P14735)
Assay: reversibility of cysteine-free IDE inhibition, late-stage follow-up, mechanism study for IDE inhibitor project, biochemical, cysteine-free mutant, FRET1 fluorogenic peptide (AID 624306)
Conditions: recombinant cysteine-free IDE, FRET1 fluorescence
Summary of the method: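 System: Mutant insulin-degrading enzyme (IDE) | Input: Mutant IDE at 1 nM in the well | Also added: Substrate 1 µM | Dosing: Top compound dose 100 µM | Times: Kinetic reads every 2 min over 2 h, room temperature | Technique: Fluorescence at 335/385 nm | Controls: Vehicle (high) and no-enzyme (low) wells | Replication: Triplicate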

Sequence of Insulin-degrading enzyme (Homo sapiens) (P14735 whole entry, looked up): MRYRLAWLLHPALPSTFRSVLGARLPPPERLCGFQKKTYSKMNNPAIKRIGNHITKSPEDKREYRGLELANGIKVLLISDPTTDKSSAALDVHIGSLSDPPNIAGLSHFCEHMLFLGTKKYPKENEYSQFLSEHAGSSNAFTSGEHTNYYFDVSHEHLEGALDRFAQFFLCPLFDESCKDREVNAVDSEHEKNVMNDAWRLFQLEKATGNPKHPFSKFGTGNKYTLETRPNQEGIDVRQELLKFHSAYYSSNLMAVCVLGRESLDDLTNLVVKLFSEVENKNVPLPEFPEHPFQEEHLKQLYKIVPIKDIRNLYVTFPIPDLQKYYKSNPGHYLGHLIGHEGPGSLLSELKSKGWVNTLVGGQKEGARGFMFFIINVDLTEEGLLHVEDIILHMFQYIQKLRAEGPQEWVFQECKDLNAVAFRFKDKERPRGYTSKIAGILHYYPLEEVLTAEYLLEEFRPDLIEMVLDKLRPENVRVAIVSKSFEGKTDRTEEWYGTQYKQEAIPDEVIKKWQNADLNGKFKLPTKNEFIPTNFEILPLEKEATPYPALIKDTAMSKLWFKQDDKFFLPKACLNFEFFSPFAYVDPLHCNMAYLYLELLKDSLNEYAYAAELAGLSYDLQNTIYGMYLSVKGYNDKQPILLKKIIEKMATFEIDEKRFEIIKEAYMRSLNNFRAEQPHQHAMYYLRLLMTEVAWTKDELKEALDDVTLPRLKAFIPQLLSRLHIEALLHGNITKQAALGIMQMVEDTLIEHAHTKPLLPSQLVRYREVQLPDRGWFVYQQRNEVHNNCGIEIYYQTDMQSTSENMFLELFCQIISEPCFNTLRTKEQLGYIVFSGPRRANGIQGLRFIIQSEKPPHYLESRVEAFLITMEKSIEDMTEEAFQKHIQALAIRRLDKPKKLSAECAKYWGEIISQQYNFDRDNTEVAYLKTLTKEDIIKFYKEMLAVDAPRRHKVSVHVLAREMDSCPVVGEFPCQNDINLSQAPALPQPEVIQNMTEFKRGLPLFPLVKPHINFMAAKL

Compound	outcome
Cc1c(CCC(=O)NCCCn2ccnc2)c(=O)oc2cc3oc4c(c3cc12)CCCC4	inactive
O=C(O)c1ccccc1NS(=O)(=O)c1cccc(-n2sc3ccccc3c2=O)c1	active
O=C(Nc1cccc(C(F)(F)F)c1)c1csc(-c2ccncc2)n1	inactive
COc1ccc(C(=O)N2CCN(C(=O)C3COc4ccccc4O3)CC2)cc1OC (stereo not given)	inactive
COc1cc(/C=C2\SC(=S)N(NC(C)=O)C2=O)ccc1OC(=O)c1ccco1	inactive
O=c1c2ccccc2sn1-c1cc(S(=O)(=O)N2CCOCC2)ccc1N1CCOCC1	active
Cn1c(=O)c(C(=O)CN2CCCc3ccccc32)c(N)n(Cc2ccccc2)c1=O	inactive

Results, then the compound that gave them:

outcome	Compound
inactive	Cc1cccc(-c2nnc(SCc3nc4ccccc4[nH]3)n2Cc2ccco2)c1
inactive	Clc1cccc(-c2nnc(SCc3nc4ccccc4[nH]3)n2Cc2ccco2)c1
inactive	COc1cccc(-c2nnc(SCc3nc4ccccc4[nH]3)n2Cc2ccco2)c1
